# Compound activity: PubChem BioAssay, several laboratories
# Lipid droplet – modulators of hepatic lipid droplet formation; AML12 mouse hepatocytes, oleate lipid droplets, BODIPY imaging; inhibition, % at 6.5 µM; hit rate 0.4% among 240,000;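 active = lipid droplet intensity inhibited by at least 50%, with more than 500 cells counted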
#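 Assay system: AML12 mouse liver cells | Compound: 6.5 µM single-point dosing | Schedule: Overnight exposure | Technique: Fluorescence imaging, 20x objective, two fields per well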
# SR-BI HDL uptake – mouse SR-BI HDL lipid transfer inhibition | hit rate 0.96% among 320,000 | Q61009 | ldlA[mSR-BI] CHO cells, DiI-HDL uptake fluorescence, 3 h | inhibition, % at 12.5 µM | AID 488896;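 active = mean replicate inhibition of at least 70% and a set share of replicates each scoring 70 or more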;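 also: 0% = median of neutral control wells and 100% = median of positive control wells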
# Target sequence (Q61009 whole entry, looked up): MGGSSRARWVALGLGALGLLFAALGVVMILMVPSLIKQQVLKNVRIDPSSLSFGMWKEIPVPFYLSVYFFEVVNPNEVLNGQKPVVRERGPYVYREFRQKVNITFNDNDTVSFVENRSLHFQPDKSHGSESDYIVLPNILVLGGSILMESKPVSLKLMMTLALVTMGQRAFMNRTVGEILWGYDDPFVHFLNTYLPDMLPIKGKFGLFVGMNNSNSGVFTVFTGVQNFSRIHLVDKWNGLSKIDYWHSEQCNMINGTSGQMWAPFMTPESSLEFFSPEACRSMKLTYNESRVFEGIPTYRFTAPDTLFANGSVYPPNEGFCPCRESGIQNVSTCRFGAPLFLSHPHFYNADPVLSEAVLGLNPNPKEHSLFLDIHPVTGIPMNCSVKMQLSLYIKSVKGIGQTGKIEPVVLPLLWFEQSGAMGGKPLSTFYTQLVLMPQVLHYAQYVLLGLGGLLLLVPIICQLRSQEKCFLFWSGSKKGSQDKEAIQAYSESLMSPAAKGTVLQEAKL
# Yeast superoxide – yeast age-related superoxide inhibition as caloric restriction mimetic. hit rate 0.18% among 330,000. AID 2690. S. cerevisiae aged cells, superoxide DHE fluorescence; active compounds read low. superoxide response (% of plate mean), % at 10 µM;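 active = superoxide response under a set limit, about three screen SD below normal, cut at about 65% in these data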;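 also: yeast aged for seven days with compound at 30 °C before DHE staining; 100% = average MFI of all compound-treated wells on the plate with controls excluded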
# SMARCA2 activ – activators of SMARCA2 function. activation, % at 9.1 µM. hit rate 1% among 370,000. MG213 cells, MMTV-luciferase reporter, dexamethasone, overnight; in the data active = activation above about 7.8%;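 also: 0% = vehicle wells and 100% = reference activator wells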
# SR-BI uptake up – SR-BI HDL lipid transfer activation. AID 504775. activation, % at 12.5 µM. hit rate 0.096% among 320,000. CHO ldlA[mSR-BI] cells, DiI-HDL uptake fluorescence, 3 h; 100 = double the neutral-control signal;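 active = mean replicate activation of at least 60% and every replicate at or above 60%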;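 also: 0% = median plate neutral-control signal and 100% = twice that signal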
#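 Test system: SR-BI-overexpressing, LDLR-lacking CHO cells; Medium: Ham's F12 with 0.5% BSA, HEPES 25 mM, pH 7.4; Schedule: 3 h, 37 °C; Technique: bottom-read fluorescence, 550/595 nm.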
# AHR act – human AHR activation. P35869. AHR-responsive luciferase reporter cells, luminescence. activation, % at 5 µM. hit rate 2.5% among 320,000. AID 2796; in the data active = activation above about 47%;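 also: 0% = vehicle wells and 100% = reference agonist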
# The depositor's hits bear a star; . = not tested or not shown. Hits are enriched below; roughly 4.3% of the tested compounds scored in any of these assays.
SMILES,Lipid droplet,SR-BI HDL uptake,Yeast superoxide,SMARCA2 activ,SR-BI uptake up,AHR act
COc1cccc(-n2c(SCC(N)=O)nc3c([nH]c4ccccc43)c2=O)c1,0,-4,102,-2,.,75*
Cc1ccc(CN2CCCCC(NC(=O)Cc3cccs3)C2=O)cc1 (configuration not stated),.,.,.,-3,.,.
O=C1NC(=S)S/C1=C/c1ccc(N2CCOCC2)o1,6,-32,92,.,32,3
O=C1C=C(Nc2ccccc2O)c2ccccc2C1=O,.,-9,124,-3,9,72*
CCOC(=O)[C@]12CCCCC/C=C\1N(Cc1ccc(OC)cc1)C(=O)[C@H]2CC(=O)N1CCCC1,.,.,.,-4,.,.
COC(=O)C1CN(Cc2ccc(OC)cc2)CCS(=O)(=O)N1Cc1cn(CCOC(C)=O)nn1 (configuration not stated),.,.,.,-5,.,.
Oc1ccc(Nc2nc(-c3ccccc3O)nc3ccccc23)cc1,4,74*,94,-2,-74,.
CCN(CC)c1ccc(C2Nc3cccc4cccc(c34)N2)c(O)c1,.,114*,104,5,-114,71*
Cc1cc(C(=O)Nc2ccc3c(c2)OCO3)no1,-12,25,109,3,-25,58*
CC(C)(C)c1ccc(-c2nnc(SCc3ccccc3)n2Cc2ccco2)cc1,.,.,.,-7,.,.
COc1cccc(-c2ccc3c(c2)[C@@H]2C[C@H]4[C@@H](CN2CC3)[C@H](C)ON4C)c1,.,.,.,-4,.,.
COc1cc([N+](=O)[O-])ccc1NC(=O)Nc1cccnc1,2,64,112,-2,-64,7
COc1ccccc1S(=O)(=O)Nc1cccc(-c2nnc3n2CCCCC3)c1,.,-20,111,-1,.,-2
O=[N+]([O-])c1ccc(-c2nc(Nc3cccc(O)c3)c3ccccc3n2)cc1,-22,72*,124,-6,-72,34
Cc1cc(C)c2nc(-c3ccccn3)cc(C(=O)NCc3ccco3)c2c1,-2,0,91,-1,0,69*
Cc1ccc2nc(SCC(=O)NC3CCCc4ccccc43)[nH]c2c1 (configuration not stated),-12,11,100,4,-11,59*
Oc1ccc2ccccc2c1/C=N/Nc1ccccc1,4,-13,98,-1,13,54*
COc1cc2cnc(-c3cccnc3)cc2cc1OC,.,18,96,3,-18,-2
COc1cc2[nH]c(C(=O)Nc3ccc4c(c3)OCCO4)cc2c(OC)c1OC,-4,86*,91,-3,-86,-5
Clc1ccc(-c2nnc(SCc3cccc4ccccc34)n2Cc2ccco2)cc1,.,.,.,2,.,.
Cc1ccc(-n2nc3c(c2NC(=O)c2cccs2)CS(=O)(=O)C3)cc1C,-9,11,93,-1,-11,16
CCCCc1cc(=O)oc2cc(OCC(=O)N3CCC(C(N)=O)CC3)ccc12,4,16,75,1,-16,1
CC(C)(C)c1cccc(N/C(=C\C(=O)c2ccccc2)c2ccccc2)c1,.,.,.,-1,.,.
Cc1ccc(CNS(=O)(=O)c2c(C)[nH]c(C)c2C(=O)N2CCCCC2)cc1,-11,-10,98,-2,10,3
N=c1n(CC(=O)c2ccc([N+](=O)[O-])cc2)c2ccccc2n1Cc1ccc(Cl)cc1,-20,20,98,-6,-20,2
SMILES,Lipid droplet,SR-BI HDL uptake,Yeast superoxide,SMARCA2 activ,SR-BI uptake up,AHR act
CCCCOCCCNC(=O)C[C@H]1C[C@@]2(C(=O)OC)C(=C[C@H](C(C)C)O[C@@H]2C2CC2)N(Cc2cccc3ccccc23)C1=O,.,.,.,-6,.,.
Cc1cc(Oc2cccnc2)ccc1NC(=O)CCc1c[nH]c2ccccc12,.,.,.,-3,.,.
C=CC[C@@]1(c2ccccc2)Oc2ccccc2-c2nc3ccccc3nc21,.,.,.,-1,.,.
COc1ccc(NC(=O)CSc2ccc(-c3ccccn3)nn2)cc1OC,-22,-4,120,-1,4,7
O=C(N/N=C/c1cc2c(c([N+](=O)[O-])c1)OCO2)c1ccncc1,0,5,99,3,-5,61*
N#Cc1c(C(F)(F)F)cc(-c2ccccc2)nc1SCC(=O)Nc1sc2c(c1C#N)CCC2,.,106*,93,-2,-106,12
Cc1ccc(/C=N/NC(=O)c2cccc3ccccc23)o1,-14,.,98,-2,.,8
Cc1ccc(Nc2c([N+](=O)[O-])c(=O)n(C)c3ccccc23)cc1C,3,71*,94,-3,-71,11
O=CN1CCN(C(=O)C2CCN(c3ncnc4c3sc3cccc(F)c34)CC2)CC1,.,.,.,-4,.,.
Cn1nc(NC(=O)C(F)(F)F)c2nccnc21,.,.,.,-6,.,.
CCOC(=O)c1c(-c2ccc(-c3ccccc3)cc2)csc1NC(=O)c1cccc(N2C(=O)CCC2=O)c1,-26,72*,101,1,-72,0
O=C(Nc1ccccc1Cl)c1ccc(C(=O)Nc2ccccc2Cl)cc1,.,-30,.,-6,30,.
Cc1cc(-c2nnc3n2N=C(c2ccc(-c4ccccc4)cc2)CS3)n[nH]1,.,27,107,-4,-27,23
CC(=O)c1cc2c(cc1N/C(=N/S(=O)(=O)c1ccccc1)c1ccc(Cl)cc1)OCO2,27,26,96,-2,-26,94*
CCN(CC)Cc1cc(Nc2c3ccccc3nc3c4ccccc4n(C)c23)cc(CN(CC)CC)c1O,.,-12,.,41*,12,.
COc1ccccc1CCC[C@@H](CCS(=O)(=O)C(C)C)CC1CCCCC1,.,.,.,-4,.,.
CCOc1ccccc1NC(=O)Nc1cccc(S(N)(=O)=O)c1,4,.,114,-3,.,48*
COc1ccc(CNS(=O)(=O)c2cc(Cl)ccc2N2CC[C@@H](O)C2)cc1,.,.,.,-1,.,.
NNC(=O)c1ccc(COc2ccc3ccccc3c2)o1,-23,29,111,-4,-29,80*
Cn1cccc1/C=N/NC(=O)c1cccs1,-13,-2,88,5,2,5
CCc1cccc(C)c1NC(=O)Nc1ccc2c(c1)OCO2,17,-14,93,-3,14,27
Clc1ccc([C@H]2OC[C@@]3(CNCCc4c[nH]c5ccccc45)CS[C@H](c4ccc(Cl)cc4)N23)cc1,.,.,.,0,.,.
CCC(=O)Nc1nc2c(OC)ccc(OC)c2s1,.,2,96,-1,-2,68*
CN(C)CCN(C(=O)c1ccc(C(=O)c2ccccc2)cc1)c1nc2cc3c(cc2s1)OCCO3,-1,18,103,0,-18,6
